The source of these data is the array DNA melting data of Ke et al. (doi:10.1101/2024.01.08.574731).

Data set [1] can be described thus: folding enthalpy; higher = less favourable; fluorescence melt of hairpins on a sequencing array, two-state fit. The settings on record: sodium 0.088 M. Summed up:
(§1)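 Melting temperature and folding enthalpy were obtained by bootstrapped two-state fitting. Fits used Cy3 fluorescence of library hairpins with annealed Cy3 and quencher oligos on a sequenced MiSeq flow cell, imaged in 50 mM Na-HEPES pH 8.0, 25 mM NaCl in 2.5 °C steps up to 60 °C and normalised to pre-quench Cy3 and control constructs. Four replicates were combined by inverse-variance weighting, and fitted temperatures were raised by 9.35 °C to match UV melts.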

The nature of data set [2]: melting temperature; fluorescence melt of hairpins on a sequencing array, two-state fit, raised by 9.35 °C to match UV melts. The settings on record: sodium 0.088 M. Summed up: as §1

Consider GATCTTGTTAAAGATC ((((((....)))))), for which, in data set [1], the folding enthalpy was -37.3 kcal/mol. Also, the Tm in data set [2] worked out at 53.7 °C.
Regarding GATCTTGTTAAGATC ((((((...)))))), the folding enthalpy in data set [1] was -30.1 kcal/mol. In addition, the Tm in data set [2] was 45.8 °C.
Taken in the same sequence, the figures for GATCTTTAAGAAGATC ((((((....)))))) were -34.9 kcal/mol and 41.5 °C.
The like results for GATCTTTATGAAGATC ((((((....)))))) were, in that order, -36.5 kcal/mol and 44.9 °C.
In the case of GATCTTTCAGAAGATC ((((((....)))))), the folding enthalpy in data set [1] was -34.1 kcal/mol. For the same sequence, the Tm in data set [2] is 44.3 °C.
As to GATCTTTCGAAAGATC ((((((....)))))), in data set [1], the folding enthalpy was -40.8 kcal/mol. Further, the Tm in data set [2] was 49.3 °C.
Regarding GATCTTTGGAAAGATC ((((((....)))))), the folding enthalpy in data set [1] was -31.5 kcal/mol. In data set [2], the Tm was found to be 42.7 °C.
For GATCTTTGTCAAGATC ((((((....)))))), the folding enthalpy in data set [1] is -33 kcal/mol. Moreover, in data set [2], the Tm amounted to 39.9 °C.
The like results for GATCTTTTGGAAGATC ((((((....)))))) were, in that order, -34.1 kcal/mol and 44.3 °C.
The like results for GATGAACCGAAAGGTATC (((..(((....)))))) were, in that order, -12.9 kcal/mol and 28.8 °C.
Turning to GATGAAGGAAACTTCATC (((((((....))))))), the folding enthalpy in data set [1] was -40.9 kcal/mol. For the same sequence, in data set [2], the Tm turned out to be 53.5 °C.
Regarding GATGAAGGAAACTTCGTC ((.((((....)))).)), the folding enthalpy in data set [1] is -27 kcal/mol. Further, the Tm in data set [2] came out at 42.4 °C.
Take GATGACGAAAGTCCATC ((((((....))).))): the folding enthalpy in data set [1] was -17.2 kcal/mol. Besides, the Tm in data set [2] came out at 41.5 °C.
As for GATGACGAAAGTCGCATC ((((((....)))..))), the folding enthalpy in data set [1] was -11.1 kcal/mol. Besides, the Tm in data set [2] is 30.8 °C.
For GATGAGACGAAAGTCATC (((..(((....)))))), the folding enthalpy in data set [1] was -13.4 kcal/mol. Further, the Tm in data set [2] worked out at 35.9 °C.
Turning to GATGAGCGAAAGCTAATC (((.(((....))).))), in data set [1], the folding enthalpy was -24.9 kcal/mol. Further, the Tm in data set [2] was 46.6 °C.
The like results for GATGAGGGAAACCCCATC ((((.((....)).)))) were, in that order, -31.4 kcal/mol and 41.2 °C.
Consider GATGAGGGAAACTTCATC (((((.(....).))))), for which, in data set [1], the folding enthalpy was -25 kcal/mol. The Tm in data set [2] was determined as 37.1 °C.
Consider GATGATGGAAACATCACC (.(((((....))))).), for which the folding enthalpy in data set [1] is -16.3 kcal/mol. Besides, the Tm in data set [2] was found to be 37.3 °C.
Taken in the same sequence, the figures for GATGCACCGAAAGGTATC (((..(((....)))))) were -9.42 kcal/mol and 29 °C.
With GATGCAGGAAACCGCATC (((((.(....).))))), in data set [1], the folding enthalpy is -33.5 kcal/mol. Further, the Tm in data set [2] came out at 49.9 °C.
As to GATGCAGGAAACTGCACC (.(((((....))))).), the folding enthalpy in data set [1] was -12.7 kcal/mol. Also, the Tm in data set [2] amounted to 40.5 °C.
Taken in the same sequence, the figures for GATGCCCGAAAGGGAATC (((.(((....))).))) were -37.9 kcal/mol and 53.9 °C.
Regarding GATGCCCGAAAGGGATC (((.(((....)))))), the folding enthalpy in data set [1] is -17.4 kcal/mol. Also, the Tm in data set [2] amounted to 45 °C.
As for GATGCCGAAAGGCGAATC ((((((....)))..))), in data set [1], the folding enthalpy is -9.65 kcal/mol. Further, in data set [2], the Tm is 36.9 °C.
For GATGCCGAAAGGCGTATC ((((((....)))..))), the folding enthalpy in data set [1] was -11.5 kcal/mol. The Tm in data set [2] turned out to be 36.4 °C.
GATGCCGGAAACGACATC ((((.((....)).)))): in data set [1], the folding enthalpy is -38.3 kcal/mol. In addition, the Tm in data set [2] came to 48.2 °C.
Take GATGCCGGAAACGGTATC (((.(((....))).))): the folding enthalpy in data set [1] is -42.9 kcal/mol. For the same sequence, the Tm in data set [2] turned out to be 53.9 °C.
As to GATGCGACGAAAGTCATC (((..(((....)))))), the folding enthalpy in data set [1] was -13 kcal/mol. Moreover, the Tm in data set [2] is 27.8 °C.
The like results for GATGCGCGAAAGCGATC (((.(((....)))))) were, in that order, -12 kcal/mol and 41.3 °C.
For GATGCGGGAAACCGTATC (((.(((....))).))), in data set [1], the folding enthalpy was -34.4 kcal/mol. Also, in data set [2], the Tm was 50.3 °C.
Taken in the same sequence, the figures for GATGCTGGAAACGGCATC (((((.(....).))))) were -44.1 kcal/mol and 54.3 °C.
The like results for GATGGACGAAAGTCAATC (((.(((....))).))) were, in that order, -26.3 kcal/mol and 48.1 °C.
Taken in the same sequence, the figures for GATGGAGGAAACTCCGTC ((.((((....)))).)) were -31.9 kcal/mol and 48.9 °C.
On to GATGGAGGAAACTTCATC ((((.((....)).)))), for which the folding enthalpy in data set [1] is -37.5 kcal/mol. The Tm in data set [2] was determined as 39.6 °C.
Turning to GATGGCGAAAGCCAATC ((((((....))).))), in data set [1], the folding enthalpy was -14.1 kcal/mol. Besides, the Tm in data set [2] was 50.7 °C.
For GATGGCGAAAGCCGAATC ((((((....)))..))), the folding enthalpy in data set [1] was -8.36 kcal/mol. Also, in data set [2], the Tm stood at 34.4 °C.
As for GATGGCGAAAGCCTAATC ((((((....)))..))), the folding enthalpy in data set [1] was -9.84 kcal/mol. The Tm in data set [2] is 32 °C.
